The values below come from ChEMBL document CHEMBL4368874, “Synthesis, biological evaluation, and structure activity relationship (SAR) study of pyrrolidine amide derivatives as N-acylethanolamine acid amidase (NAAA) inhibitors” (Medchemcomm, 2019).

Active and inactive are the calls of the source.

Data set [1] concerns the target T1, N-acylethanolamine-hydrolyzing acid amidase (Rattus norvegicus, UniProt Q5KTC7).
T1 sequence (Q5KTC7 whole entry): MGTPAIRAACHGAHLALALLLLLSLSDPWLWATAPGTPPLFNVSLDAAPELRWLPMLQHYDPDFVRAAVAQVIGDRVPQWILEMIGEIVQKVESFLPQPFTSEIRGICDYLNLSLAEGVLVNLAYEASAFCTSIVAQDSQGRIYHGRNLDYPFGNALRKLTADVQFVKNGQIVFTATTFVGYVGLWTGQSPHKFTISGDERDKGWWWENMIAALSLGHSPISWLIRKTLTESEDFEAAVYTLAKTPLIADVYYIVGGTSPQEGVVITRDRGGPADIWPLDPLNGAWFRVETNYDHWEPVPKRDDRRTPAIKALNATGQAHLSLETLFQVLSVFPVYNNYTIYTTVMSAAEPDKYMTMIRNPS
In words: Inhibition of rat NAAA expressed in HEK293 cells using heptadecenoylethanolamide as substrate after 30 mins HPLC-MS/MS analysis. In outline: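 Enzyme source: HEK293 cells stably overexpressing rat NAAA, grown in DMEM/10% FBS with G418. Cells were sonicated in 20 mM Tris-HCl pH 7.5 with 0.32 M sucrose, and the 800 × g supernatant was used. 30 µg protein was incubated with 25 µM heptadecenoylethanolamide for 30 min at 37 °C in 50 mM phosphate pH 4.5 with 0.1% Triton X-100 and 3 mM DTT. Stopped with methanol containing heptadecanoic acid internal standard; remaining substrate measured by HPLC-MS/MS; IC50 from curve fitting.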

Data set [2] addresses T2, Fatty-acid amide hydrolase 1 (Rattus norvegicus, UniProt P97612).
T2 sequence (P97612 whole entry): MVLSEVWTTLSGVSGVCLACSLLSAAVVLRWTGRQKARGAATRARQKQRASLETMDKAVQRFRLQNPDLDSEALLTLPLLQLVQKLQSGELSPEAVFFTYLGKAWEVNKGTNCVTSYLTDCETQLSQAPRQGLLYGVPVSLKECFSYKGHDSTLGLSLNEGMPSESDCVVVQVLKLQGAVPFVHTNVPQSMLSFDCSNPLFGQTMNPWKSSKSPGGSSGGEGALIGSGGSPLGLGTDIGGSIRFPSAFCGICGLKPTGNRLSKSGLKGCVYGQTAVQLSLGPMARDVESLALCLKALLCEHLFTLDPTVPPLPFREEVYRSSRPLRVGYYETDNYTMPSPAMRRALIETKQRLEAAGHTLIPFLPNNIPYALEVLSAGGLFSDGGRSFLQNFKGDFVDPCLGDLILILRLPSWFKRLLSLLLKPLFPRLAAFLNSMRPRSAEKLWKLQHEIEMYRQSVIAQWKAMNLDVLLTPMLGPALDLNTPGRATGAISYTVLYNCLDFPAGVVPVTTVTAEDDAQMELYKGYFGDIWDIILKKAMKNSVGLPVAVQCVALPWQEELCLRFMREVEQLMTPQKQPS
As to the kind of experiment: Inhibition of rat FAAH expressed in HEK293 cells using [3H]AEA as substrate after 30 mins HPLC-MS/MS analysis. The data set is classed as cell-based. As to conditions: in the assay text read “anandamide” for “[3H]AEA”. Put shortly: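 Lysate supernatant from HEK293 cells overexpressing rat FAAH (sonication in Tris-sucrose, 800 × g spin). 30 µg protein incubated at 37 °C with 25 µM anandamide in 50 mM Tris-HCl pH 8.0 containing 0.05% fatty-acid-free BSA. Quenched with methanol containing heptadecanoic acid internal standard; remaining substrate quantified by HPLC-MS/MS; IC50 by curve fitting.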

The target in data set [3] is T3, N-acylethanolamine-hydrolyzing acid amidase (Rattus norvegicus) (UniProt Q5KTC7).
T3 sequence (whole entry): T1 sequence (Q5KTC7 whole entry)
In words: Reversible inhibition of rat NAAA expressed in HEK293 cells at 5 uM using heptadecenoylethanolamide as substrate after 8 hrs by rapid dilution based HPLC-MS/MS analysis. It is filed as cell-based.

Data set [4] can be described thus: Half life in pH 5 phosphate buffer by HPLC analysis. The data set is classed as physicochemical. Put shortly: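 Compound at 1 µM final (DMSO ≤1%) in 50 mM phosphate buffer pH 5.0, held at 37 °C for 16 h; remaining compound determined by HPLC.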
A short description of data set [5]: Half life in rat 80% plasma by HPLC analysis. It is filed as ADME, cell-free. In outline:
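Fresh rat plasma diluted to 80% (v/v) with PBS pH 7.4. Compound added to 1 µM final (DMSO ≤1%), incubated at 37 °C for 16 h; remaining compound measured by HPLC.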

In data set [6] the test system is Mus musculus. In words: Anti-inflammatory activity in mouse model of LPS-induced acute lung injury assessed as reduction in leukocytes in lungs at 30 mg/kg, po qd for 5 days by hematoxylin and eosin staining-based light microscopic analysis. The data set is classed as functional, organism-based. Put shortly: (§1)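 129s mice (20-22 g), randomly grouped at 6-8 per group. Under anesthesia they received intratracheal LPS (7 mg/kg) in PBS. From the day of LPS they got oral dosing once daily at 30 mg/kg in saline with 5% PEG 400 and 5% Tween 80, or vehicle alone. Killed 5 days after LPS. Lungs were fixed in paraformaldehyde at 4 °C, paraffin-embedded, cut at 5 µm and H&E-stained.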

In data set [7] the test system is Mus musculus. As to the kind of experiment: Anti-inflammatory activity in mouse model of LPS-induced acute lung injury assessed as reduction in lung edema at 30 mg/kg, po qd for 5 days by hematoxylin and eosin staining-based light microscopic analysis. It is filed as functional, organism-based. In outline: as §1
For data set [8], the system named is Mus musculus. In words: Anti-inflammatory activity in mouse model of LPS-induced acute lung injury at 30 mg/kg, po qd for 5 days co-treated with 2 mg/kg, ip bid PPAR-alpha antagonist MK886 by hematoxylin and eosin staining-based light microscopic analysis. The data set is classed as functional, organism-based. In outline: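 129s mice (20-22 g), 6-8 per group, were anesthetized and given intratracheal LPS (7 mg/kg) in PBS. Oral dosing at 30 mg/kg once daily (vehicle: saline, 5% PEG 400, 5% Tween 80) started on the LPS day, together with MK886 at 2 mg/kg i.p. Sacrifice at day 5. Lungs were fixed in paraformaldehyde, embedded in paraffin, sectioned at 5 µm and stained with H&E.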

The nature of data set [9]: Half life in pH 7.4 tris-HCl buffer by HPLC analysis.

What is called IC50 is the point on the concentration scale where inhibition reaches its midpoint. The low end stands for inhibition by little substance, the high end for a need for much substance. As usually defined, the half-life is the time needed for the level to fall by half in the phase considered. Higher therefore signals slow loss. Consider `O=C(/C=C/c1ccc(-c2ccccc2)cc1)N1CCCC1`, for which the values for the 50% inhibitory concentration (IC50) in [1] and in [2] were 1.5 µM and 550 µM, respectively. Besides, the inhibition result in data set [3] is “Active”. The half-life in [4], in [5] and in data set [9] was above 16 h throughout. Besides, the result with Mus musculus [6] and in the data set with Mus musculus [7] was Active. Further, in the data set on Mus musculus [8], the outcome was inactive.
